Assay results reported in ChEMBL document CHEMBL4396889, “From Inhibition to Degradation: Targeting the Antiapoptotic Protein Myeloid Cell Leukemia 1 (MCL1)” (J Med Chem, 2019).
Activity calls are given as the source filed them. The rule behind the calls is not given here.

Experiments:
OPM-2 [1] = experiment: Cytotoxicity against CRBN-/- human OPM2 cells assessed as reduction in cell viability at 50 to 10000 nM after 48 hrs by CellTiter-96 Cell Viability Assay; type: cell-based; conditions: opm-2, 48 h, 10 µM
OPM-2 [2] = experiment: Induction of apoptosis in wild type human OPM2 cells assessed as cleaved caspase-3 at 50 nM after 24 hrs in presence of 1% FBS by immunoblot analysis (reference value: 95%); type: functional
[3] = biological target: T1, Protein cereblon/Induced myeloid leukemia cell differentiation protein Mcl-1 (Homo sapiens) (UniProt Q07820+Q96SW2); experiment: Protac activity at Cereblon/MCL1 long isoform in human OPM2 cells assessed as MCL1 long isoform abundance at 100 nM after 24 hrs by immunoblot analysis relative to control; type: cell-based
OPM-2 [4] = experiment: Induction of apoptosis in wild type human OPM2 cells assessed as cleaved caspase-3 at 100 nM after 24 hrs in presence of 1% FBS by immunoblot analysis (reference value: 91%); type: functional
[5] = biological target: T1, Protein cereblon/Induced myeloid leukemia cell differentiation protein Mcl-1 (Homo sapiens); experiment: Protac activity at Cereblon/MCL1 short isoform in human OPM2 cells assessed as MCL1 short isoform abundance at 500 nM after 24 hrs by immunoblot analysis relative to control; type: cell-based
[6] = biological target: T1, Protein cereblon/Induced myeloid leukemia cell differentiation protein Mcl-1 (Homo sapiens); experiment: Protac activity at Cereblon/MCL1 long isoform in wild type human OPM2 cells at 100 nM after 48 hrs by immunoblot analysis relative to control; type: cell-based
How it was run: (§1)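 OPM2 multiple myeloma cells, wild type or CRBN-knockout, were treated for 48 h with degrader or DMSO vehicle. MCL1 long and short isoforms were detected by immunoblot and levels compared with DMSO controls.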

[7] = biological target: T1, Protein cereblon/Induced myeloid leukemia cell differentiation protein Mcl-1 (Homo sapiens); experiment: Protac activity at Cereblon/MCL1 long isoform in human OPM2 cells assessed as MCL1 long isoform level at 300 nM pre-incubated for 72 hrs followed by cycloheximide addition and measured after 120 mins by immunoblot analysis (reference value: 58%); type: cell-based
How it was run: (§2)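 Cycloheximide chase: cells were treated for 72 h with DMSO or degrader, with cycloheximide added for the final 30, 60 or 120 min. OPM2 and MM1.S cells were used, and wild-type OPM2 was compared with OPM2 CRBN-/- at 60 and 120 min. MCL1 was detected by immunoblot.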

[8] = biological target: T1, Protein cereblon/Induced myeloid leukemia cell differentiation protein Mcl-1 (Homo sapiens); experiment: Protac activity at Cereblon/MCL1 short isoform in human OPM2 cells assessed as MCL1 short isoform abundance at 250 nM after 24 hrs by immunoblot analysis relative to control; type: cell-based
[9] = Half-life in human liver microsome pre-incubated for 10 mins followed by addition of NADPH regenerating system after 5 to 60 mins by LC/MS/MS analysis; type: ADME; conditions: liver microsomes
[10] = biological target: T1, Protein cereblon/Induced myeloid leukemia cell differentiation protein Mcl-1 (Homo sapiens); experiment: Protac activity at Cereblon/MCL1 long isoform in human OPM2 cells assessed as MCL1 long isoform abundance at 250 nM after 24 hrs by immunoblot analysis relative to control; type: cell-based
[11] = biological target: T2, Induced myeloid leukemia cell differentiation protein Mcl-1 (Homo sapiens, UniProt Q07820); experiment: Induction of MCL1 short isoform degradation in CRBN-/- human OPM2 cells assessed as protein abundance at 100 nM after 48 hrs by immunoblot analysis relative to control; type: cell-based; how it was run: as §1
[12] = biological target: T1, Protein cereblon/Induced myeloid leukemia cell differentiation protein Mcl-1 (Homo sapiens); experiment: Protac activity at Cereblon/MCL1 short isoform in wild type human OPM2 cells assessed as MCL1 short isoform abundance at 100 nM after 48 hrs by immunoblot analysis relative to control; type: cell-based
How it was run: (§3)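 OPM2 wild-type cells, run alongside the CRBN-/- line, were treated for 48 h with compound or DMSO. The MCL1 long and short isoforms were then measured by immunoblot against the DMSO control.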

[13] = biological target: T2, Induced myeloid leukemia cell differentiation protein Mcl-1; experiment: Induction of MCL1 long isoform degradation in CRBN-/- human OPM2 cells assessed as protein abundance at 100 nM after 48 hrs by immunoblot analysis relative to control; type: cell-based; how it was run: as §1
[14] = biological target: T2, Induced myeloid leukemia cell differentiation protein Mcl-1; experiment: Binding affinity to His-tagged biotinylated human MCL1 by surface plasmon resonance method
[15] = biological target: T1, Protein cereblon/Induced myeloid leukemia cell differentiation protein Mcl-1 (Homo sapiens); experiment: Protac activity at Cereblon/MCL1 in human OPM2 cells assessed as protein abundance at 1 uM after 48 hrs by immunoblot analysis relative to control; type: cell-based; how it was run: as §1
[16] = biological target: T2, Induced myeloid leukemia cell differentiation protein Mcl-1; experiment: Induction of MCL1 long isoform degradation in CRBN-/- human OPM2 cells assessed as protein abundance at 300 nM pre-incubated for 72 hrs followed by cycloheximide addition and measured after 120 mins by immunoblot analysis (reference value: 37%); type: cell-based; how it was run: as §2
[17] = biological target: T1, Protein cereblon/Induced myeloid leukemia cell differentiation protein Mcl-1 (Homo sapiens); experiment: Protac activity at Cereblon/MCL1 in human OPM2 cells assessed as protein abundance at 100 nM after 48 hrs by immunoblot analysis relative to control; type: cell-based; how it was run: as §1
[18] = biological target: T1, Protein cereblon/Induced myeloid leukemia cell differentiation protein Mcl-1 (Homo sapiens); experiment: Protac activity at Cereblon/MCL1 in human OPM2 cells assessed as protein abundance at 25 nM after 48 hrs by immunoblot analysis relative to control; type: cell-based; how it was run: as §1
[19] = biological target: T1, Protein cereblon/Induced myeloid leukemia cell differentiation protein Mcl-1 (Homo sapiens); experiment: Protac activity at Cereblon/MCL1 in human OPM2 cells at 500 nM after 3 hrs in presence of proteasome inhibitor bortezomib by immunoblot analysis; type: cell-based
How it was run: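 OPM2 cells were treated for 3 h with DMSO, degrader and/or the proteasome inhibitor bortezomib, then immunoblotted for MCL1.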

[20] = biological target: T1, Protein cereblon/Induced myeloid leukemia cell differentiation protein Mcl-1 (Homo sapiens); experiment: Protac activity at Cereblon/MCL1 long isoform in human OPM2 cells assessed as MCL1 long isoform level at 300 nM pre-incubated for 72 hrs followed by cycloheximide addition and measured after 60 mins by immunoblot analysis (reference value: 84%); type: cell-based; how it was run: as §2
[21] = biological target: T1, Protein cereblon/Induced myeloid leukemia cell differentiation protein Mcl-1 (Homo sapiens); experiment: Protac activity at Cereblon/MCL1 short isoform in wild type human OPM2 cells assessed as MCL1 short isoform abundance at 500 nM after 48 hrs by immunoblot analysis relative to control; type: cell-based; how it was run: as §3
[22] = biological target: T1, Protein cereblon/Induced myeloid leukemia cell differentiation protein Mcl-1 (Homo sapiens); experiment: Protac activity at Cereblon/MCL1 in human OPM2 cell lysate assessed as induction of MCL1 polyubiquitination incubated for 3 hrs by SDS-PAGE/immunoblot analysis; type: subcellular
How it was run: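 In vitro ubiquitinylation reactions; the target (MCL1 or BRD4) was then immunoprecipitated and the immunoprecipitate immunoblotted for ubiquitin.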

[23] = biological target: T1, Protein cereblon/Induced myeloid leukemia cell differentiation protein Mcl-1 (Homo sapiens); experiment: Protac activity at Cereblon/MCL1 long isoform in human MM1S cells assessed as MCL1 long isoform level at 300 nM pre-incubated for 72 hrs followed by cycloheximide addition and measured after 60 mins by immunoblot analysis (reference value: 82%); type: cell-based; how it was run: as §2
[24] = biological target: T1, Protein cereblon/Induced myeloid leukemia cell differentiation protein Mcl-1 (Homo sapiens); experiment: Protac activity at Cereblon/MCL1 short isoform in human OPM2 cells assessed as MCL1 short isoform abundance at 100 nM after 24 hrs by immunoblot analysis relative to control; type: cell-based
[25] = biological target: T1, Protein cereblon/Induced myeloid leukemia cell differentiation protein Mcl-1 (Homo sapiens); experiment: Protac activity at Cereblon/MCL1 long isoform in human MM1S cells assessed as MCL1 long isoform level at 300 nM pre-incubated for 72 hrs followed by cycloheximide addition and measured after 30 mins by immunoblot analysis (reference value: 96%); type: cell-based; how it was run: as §2
[26] = biological target: T1, Protein cereblon/Induced myeloid leukemia cell differentiation protein Mcl-1 (Homo sapiens); experiment: Protac activity at Cereblon/MCL1 short isoform in human OPM2 cells assessed as MCL1 short isoform level at 300 nM pre-incubated for 72 hrs followed by cycloheximide addition and measured after 120 mins by immunoblot analysis (reference value: 14%); type: cell-based
How it was run: (§4)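 OPM2 or MM1.S cells were treated for 72 h with compound or DMSO. Cycloheximide was added for the final 30, 60 or 120 min. MCL1 was read by immunoblot and compared with DMSO-treated cells as a normal-turnover reference.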

[27] = biological target: T1, Protein cereblon/Induced myeloid leukemia cell differentiation protein Mcl-1 (Homo sapiens); experiment: Protac activity at Cereblon/MCL1 short isoform in human MM1S cells assessed as MCL1 short isoform level at 300 nM pre-incubated for 72 hrs followed by cycloheximide addition and measured after 60 mins by immunoblot analysis (reference value: 98%); type: cell-based; how it was run: as §4
[28] = biological target: T1, Protein cereblon/Induced myeloid leukemia cell differentiation protein Mcl-1 (Homo sapiens); experiment: Protac activity at Cereblon/MCL1 short isoform in human OPM2 cells assessed as MCL1 short isoform level at 300 nM pre-incubated for 72 hrs followed by cycloheximide addition and measured after 60 mins by immunoblot analysis (reference value: 49%); type: cell-based; how it was run: as §4

T1 sequence (Q07820 whole entry, looked up, canonical isoform): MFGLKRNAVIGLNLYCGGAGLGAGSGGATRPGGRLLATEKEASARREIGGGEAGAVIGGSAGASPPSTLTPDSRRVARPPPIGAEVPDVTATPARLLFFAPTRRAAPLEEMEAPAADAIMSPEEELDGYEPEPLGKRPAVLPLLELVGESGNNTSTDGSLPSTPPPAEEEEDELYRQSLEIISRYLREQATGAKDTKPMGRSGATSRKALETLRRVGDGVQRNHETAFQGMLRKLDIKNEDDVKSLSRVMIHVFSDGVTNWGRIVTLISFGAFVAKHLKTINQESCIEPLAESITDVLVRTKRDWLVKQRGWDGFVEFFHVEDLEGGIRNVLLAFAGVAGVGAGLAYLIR
T1 sequence (Q96SW2 whole entry, looked up, canonical isoform): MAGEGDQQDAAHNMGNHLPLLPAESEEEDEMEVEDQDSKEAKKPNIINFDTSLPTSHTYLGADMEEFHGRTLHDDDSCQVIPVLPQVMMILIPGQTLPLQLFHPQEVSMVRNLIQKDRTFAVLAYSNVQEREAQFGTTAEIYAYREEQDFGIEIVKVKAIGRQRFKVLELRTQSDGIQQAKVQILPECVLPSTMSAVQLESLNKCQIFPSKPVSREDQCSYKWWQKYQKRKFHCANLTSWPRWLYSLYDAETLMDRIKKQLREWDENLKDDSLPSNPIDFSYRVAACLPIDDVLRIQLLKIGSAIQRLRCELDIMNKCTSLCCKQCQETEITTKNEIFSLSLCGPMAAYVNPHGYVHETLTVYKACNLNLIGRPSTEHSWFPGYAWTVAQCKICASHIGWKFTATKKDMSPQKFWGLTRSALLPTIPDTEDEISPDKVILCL
T2 sequence (Q07820 whole entry, canonical isoform): as the sequence (Q07820 whole entry, looked up, canonical isoform) above

Activity [3]: 77% | Activity [5]: 22% | Activity [6]: 69% | Activity [7]: 24% | Activity [8]: 49% | half-life [9]: 20.6 min | Activity [10]: 73% | Activity [11]: 100% | Activity [12]: 53% | Activity [13]: 90% | Kd [14]: 30 nM | Activity [15]: 110% | Activity [16]: 39% | Activity [17]: 63% | Activity [18]: 89% | Activity [19]: inactive | Activity [20]: 58% | Activity [21]: 20% | Activity [22]: Active | Activity [23]: 58% | Activity [24]: 59% | Activity [25]: 90% | Activity [26]: 2% | Activity [27]: 31% | Activity [28]: 8%
Structure (SMILES): Cc1nn(C)c(COc2ccc(N3CCN(S(=O)(=O)N(C)C)CC3)cc2)c1-c1cccc2c(CCCOc3cccc4ccccc34)c(C(=O)O)n(CCN3CCN(C(=O)COc4cccc5c4C(=O)N(C4CCC(=O)NC4=O)C5=O)CC3)c12 (stereo not drawn)
Activity (OPM-2 [1]): Toxic | Activity (OPM-2 [2]): 85% | Activity (OPM-2 [4]): 143%
